What was measured:
[1] = Selectivity index, ratio of CTD50 for MDCK cells to ED50 for Influenza A virus (A/California/07/09(H1N1)) pdm09; format: toxicity, cell-based; settings: dog, read-out: Selectivity Index
[2] = Cytotoxicity against MDCK cells assessed reduction in cell viability after 48 hrs by MTT assay; format: cell-based, Canis lupus familiaris; settings: dog, read-out: CTD50
Method in brief: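 MDCK monolayers were grown in MEM with 5% fetal calf serum and washed with serum-free MEM. Compounds (5 mg/ml DMSO stock) were applied as twofold dilutions, 1000–4 microgram/ml in MEM, for 48 h at 37°C. After PBS washes, MTT (0,5 mg/ml) was added for 60 min at 37°C, 5% CO2. Formazan was dissolved in DMSO and read at 535 nm. CTD50 is the concentration cutting viability 50%.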

| Structure (SMILES) | selectivity ratio [1] | CC50 at 48 h [2] |
| --- | --- | --- |
| CC(=O)c1c(O)c(C)c(O)c2c1OC1=Cc3c(c(C)nn3-c3ccccc3)C(=O)[C@@]12C | 12 | 832 µM |
| CC(=O)c1c(O)c(C)c(O)c2c1OC1=Cc3c(c(C)nn3-c3ccccc3)C(=O)[C@]12C | 10 | 565 µM |
| CC(=O)c1c(O)c(C)c(O)c2c1OC1=Cc3c(c(C)nn3-c3ccccc3)[C@@H](O)[C@@]12C | 11 | 26.3 µM |
| CC(=O)c1c(O)c(C)c(O)c2c1OC1=CC(=O)/C(=C(/C)NCC(=O)O)C(=O)[C@@]12C | 6 |  |
| CC(=O)c1c(O)c(C)c(O)c2c1OC1=CC(=O)/C(=C(/C)NCC(=O)O)C(=O)[C@]12C | 14 | 150 µM |
| CC(=O)c1c(O)c(C)c(O)c2c1OC1=CC(=O)/C(=C(/C)NCCC(=O)O)C(=O)[C@@]12C | 20.3 | 147 µM |
| CC(=O)c1c(O)c(C)c(O)c2c1OC1=CC(=O)/C(=C(/C)NCCC(=O)O)C(=O)[C@]12C | 10 | 145 µM |
| CC(=O)C1=C(O)C=C2O[C@]34O[C@@]3(C(C)=O)C(=O)C(C)=C(O)[C@]4(O)[C@@]2(C)C1=O | 22 | 234 µM |
| CC(=O)c1c(O)c(C)c(O)c2c1OC1=CC(=O)/C(=C(/C)NCCCC(=O)O)C(=O)[C@@]12C | 3.7 | 130 µM |
| CSCC[C@H](N/C(C)=C1\C(=O)C=C2Oc3c(C(C)=O)c(O)c(C)c(O)c3[C@@]2(C)C1=O)C(=O)O | 5 | 21.1 µM |
| CC(=O)C1=C(O)C[C@H]2Oc3c(C(C)=O)c(O)c(C)c(O)c3[C@@]2(C)C1=O | 1.8 | 14.5 µM |
| CC(=O)c1c(O)c(C)c(O)c2c1OC1=CC(=O)/C(=C(/C)N[C@@H](CC(C)C)C(=O)O)C(=O)[C@@]12C | 2 | 13.1 µM |
| CC(=O)c1c(O)c(C)c(O)c2c1OC1=CC(=O)/C(=C(/C)N[C@H](CC(=O)O)CC(C)C)C(=O)[C@]12C | 5 | 32.8 µM |
| CC(=O)c1c(O)c(C)c(O)c2c1OC1=CC(=O)/C(=C(/C)NCCCC(=O)O)C(=O)[C@]12C | 3 | 83.9 µM |
| CC(=O)c1c(O)c(C)c(O)c2c1OC1=Cc3c(c(C)nn3-c3cccc(C(F)(F)F)c3)C(=O)[C@@]12C | 16 | 1100 µM |
| CC(=O)c1c(O)c(C)c(O)c2c1OC1=Cc3c(c(C)nn3-c3ccccc3)[C@H](O)[C@]12C | 4 | 47.8 µM |
| COc1c(C)c(O)c(C(=O)/C=C/c2ccccc2)c2c1[C@]1(C)C(=Cc3c(c(C)nn3-c3ccccc3)[C@H]1O)O2 | 1.1 | 36.5 µM |
| COc1c(C)c(O)c(C(=O)/C=C/c2ccc(Cl)cc2)c2c1[C@]1(C)C(=Cc3c(c(C)nn3-c3ccccc3)[C@H]1O)O2 | 4.6 | 253 µM |
| COc1ccccc1/C=C/C(=O)c1c(O)c(C)c(OC)c2c1OC1=Cc3c(c(C)nn3-c3ccccc3)[C@@H](O)[C@@]12C | 11 | 909 µM |
| COc1ccc(/C=C/C(=O)c2c(O)c(C)c(OC)c3c2OC2=Cc4c(c(C)nn4-c4ccccc4)[C@@H](O)[C@@]23C)cc1OC | 12.5 | 431 µM |
| COc1cccc(/C=C/C(=O)c2c(O)c(C)c(OC)c3c2OC2=Cc4c(c(C)nn4-c4ccccc4)[C@@H](O)[C@@]23C)c1OC | 17 | 862 µM |
| COc1ccc(/C=C/C(=O)c2c(O)c(C)c(OC)c3c2OC2=Cc4c(c(C)nn4-c4ccccc4)[C@@H](O)[C@@]23C)c(OC)c1OC | 8.5 | 279 µM |
| COc1cc(/C=C/C(=O)c2c(O)c(C)c(OC)c3c2OC2=Cc4c(c(C)nn4-c4ccccc4)[C@@H](O)[C@@]23C)cc(OC)c1OC | 12 | 98.4 µM |
| COc1ccc(OC)c(/C=C/C(=O)c2c(O)c(C)c(OC)c3c2OC2=Cc4c(c(C)nn4-c4ccccc4)[C@@H](O)[C@@]23C)c1 | 20 | 517 µM |
| COc1ccc(/C=C/C(=O)c2c(O)c(C)c(OC)c3c2OC2=Cc4c(c(C)nn4-c4ccccc4)[C@@H](O)[C@@]23C)c(OC)c1 | 20 | 517 µM |
| COc1c(C)c(O)c(C(=O)/C=C/c2ccc(SC)cc2)c2c1[C@]1(C)C(=Cc3c(c(C)nn3-c3ccccc3)[C@H]1O)O2 | 10 | 530 µM |
| COc1cccc(/C=C/C(=O)c2c(O)c(C)c(OC)c3c2OC2=Cc4c(c(C)nn4-c4ccccc4)C(=O)[C@@]23C)c1OC | 4 | 34.6 µM |
| COc1ccc(-c2cc(-c3c(O)c(C)c(OC)c4c3OC3=Cc5c(c(C)nn5-c5ccccc5)[C@@H](O)[C@@]34C)n[nH]2)cc1 | 10 | 1020 µM |

| Structure (SMILES) | selectivity ratio [1] | CC50 at 48 h [2] |
| --- | --- | --- |
| COc1c(C)c(O)c(C(=O)/C=C/c2ccccc2)c2c1[C@@]1(C)C(=Cc3c(c(C)nn3-c3ccccc3)[C@@H]1O)O2 | 1.7 | 106 µM |
| COc1c(C)c(O)c(C(=O)/C=C/c2ccc(Cl)cc2)c2c1[C@@]1(C)C(=Cc3c(c(C)nn3-c3ccccc3)[C@@H]1O)O2 | 1.5 | 116 µM |
| COc1ccccc1/C=C/C(=O)c1c(O)c(C)c(OC)c2c1OC1=Cc3c(c(C)nn3-c3ccccc3)[C@H](O)[C@]12C | 14 | 909 µM |
| COc1cccc(/C=C/C(=O)c2c(O)c(C)c(OC)c3c2OC2=Cc4c(c(C)nn4-c4ccccc4)[C@H](O)[C@]23C)c1OC | 11.3 | 862 µM |
| CC(=O)C1=C(O)C=C2Oc3c4c(c(C)c(O)c3[C@]2(C)C1=O)OCC4=O | 2 | 132 µM |
| CC(=O)C1=C(O)C=C2Oc3c4c(c(C)c(O)c3[C@@]2(C)C1=O)OCC4=O | 1.8 | 117 µM |
| COc1ccccc1/C=C1\Oc2c(C)c(O)c3c(c2C1=O)OC1=CC(O)=C(C(C)=O)C(=O)[C@@]13C | 6.8 | 32.6 µM |
| CC(=O)C1=C(O)C=C2Oc3c4c(c(C)c(O)c3[C@@]2(C)C1=O)O/C(=C\c1ccc(Br)cc1)C4=O | 8.3 | 39.4 µM |
| CC(=O)C1=C(O)C=C2Oc3c4c(c(C)c(O)c3[C@@]2(C)C1=O)O/C(=C\c1ccncc1)C4=O | 6.1 | 46.4 µM |
| CC(=O)C1=C(O)C=C2Oc3c4c(c(C)c(O)c3[C@@]2(C)C1=O)O/C(=C\c1cccnc1)C4=O | 7.7 | 53.4 µM |
| CC(=O)C1=C(O)C=C2Oc3c(C(=O)CSc4nc5ccccc5s4)c(O)c(C)c(O)c3[C@@]2(C)C1=O | 2 | 58.9 µM |
| CC(=O)C1=C(O)C=C2Oc3c(C(=O)CSc4nc5ccccc5o4)c(O)c(C)c(O)c3[C@@]2(C)C1=O | 1 | 2 µM |
| CC(=O)C1=C(O)C=C2Oc3c(C(=O)CSCc4ccccc4)c(O)c(C)c(O)c3[C@@]2(C)C1=O | 3 | 6.4 µM |
| CC(=O)C1=C(O)C=C2Oc3c(C(=O)CSCc4ccc(C)cc4)c(O)c(C)c(O)c3[C@@]2(C)C1=O | 1 | 2.1 µM |
| CC(=O)C1=C(O)C=C2Oc3c(C(=O)CSCc4ncccc4C(=O)O)c(O)c(C)c(O)c3[C@@]2(C)C1=O | 3.1 | 177 µM |
| COc1c(C)c(O)c2c(c1C(=O)CSC1=NCCS1)OC1=CC(O)=C(C(C)=O)C(=O)[C@@]12C | 7.1 | 105 µM |
| COc1ccc2[nH]c(SCC(=O)c3c(OC)c(C)c(O)c4c3OC3=CC(O)=C(C(C)=O)C(=O)[C@@]34C)nc2c1 | 23.1 | 560 µM |
| COc1c(C)c(O)c2c(c1C(=O)CSc1nc3ccccc3o1)OC1=CC(O)=C(C(C)=O)C(=O)[C@]12C | 7.5 | 178 µM |
| COc1c(C)c(O)c2c(c1C(=O)CSCCC(=O)O)OC1=CC(O)=C(C(C)=O)C(=O)[C@@]12C | 5.8 | 938 µM |
| CC(=O)C1=C(O)C=C2Oc3c(C(C)=O)c(OC(F)(Cl)C(F)F)c(C)c(O)c3[C@@]2(C)C1=O (some centres undefined) | 14 | 100 µM |
| CC(=O)C1=C(O)C=C2Oc3c(C(C)=O)c(OC(=O)c4ccccc4Br)c(C)c(OC(=O)c4ccccc4Br)c3[C@@]2(C)C1=O | 4 | 31.1 µM |
| CC(=O)C1=C(O)C=C2O[C@@]34O[C@]3(C(C)=O)C(=O)C(C)=C(O)[C@@]4(O)[C@]2(C)C1=O | 5.3 | 152 µM |
| CC(=O)[C@@]12O[C@@]13OC1=Cc4c(c(C)nn4-c4ccccc4)C(=O)[C@]1(C)[C@@]3(O)C(O)=C(C)C2=O | 5 | 67 µM |
| COc1c(C)c(O)c(C(C)=O)c2c1[C@]1(C)C(=Cc3c(c(C)nn3-c3ccccc3)CC13CO3)O2 (single isomer, unassigned; (+)) | 2.6 | 681 µM |
| COc1c(C)c(O)c(C(=O)/C=C/c2ccccc2)c2c1[C@]1(C)C(=Cc3c(c(C)nn3-c3ccccc3)CC13CO3)O2 (single isomer, unassigned; (+)) | 3.3 | 18.3 µM |
| CC(=O)C1=C(O)C=C2Oc3c(C(C)=O)c(O)c(C)c(O)c3[C@@]2(C)C1=O [(+)-USNIC ACID] | 8.2 | 424 µM |
| CC(=O)C1=C(O)C=C2Oc3c(C(C)=O)c(O)c(C)c(O)c3[C@]2(C)C1=O [(-)-USNIC ACID] | 10.2 | 134 µM |
